ChEMBL document CHEMBL2046430, “Synthesis, biological evaluation and molecular docking studies of 3-(1,3-diphenyl-1H-pyrazol-4-yl)-N-phenylacrylamide derivatives as inhibitors of HDAC activity” (Bioorg Med Chem, 2012)
Activity calls are given as the source filed them. The rule behind the calls is not given here.

Assays:
Histone deacetylase 1 = Histone deacetylase 1 (Homo sapiens, UniProt Q13547); test: Inhibition of HDAC1 in human HeLa cell lysate using KI-104 as substrate after 40 mins by fluorescence analysis; assay type: cell-free
A549 = test: Antiproliferative activity against human A549 cells after 48 hrs by MTT assay; assay type: functional, cell-based; conditions: A549, 48 h
Outline: (§1)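 Cells grown to log phase in RPMI 1640 + 10% FBS, seeded at 2 × 10^4 cells/mL (100 µL/well) and preincubated 24 h at 37 °C, 5% CO2. Compounds added at preset concentrations; MS275 as positive reference. After 48 h exposure, MTT (2.5 mg/mL in PBS) for 4 h, then SDS–isobutanol–HCl solubilization overnight at 37 °C; OD 570 nm. Triplicate wells per concentration, assays repeated ≥3 times; IC50 reported.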

HCT-116 = test: Antiproliferative activity against human HCT116 cells after 48 hrs by MTT assay; assay type: functional, cell-based; conditions: HCT-116, 48 h; outline: as §1
Histone deacetylase 2 = Histone deacetylase 2 (Homo sapiens, UniProt Q92769); test: Inhibition of HDAC2 in human HeLa cell lysate using KI-104 as substrate after 40 mins by fluorescence analysis; assay type: cell-free
[1] = molecular target: Histone deacetylase (Homo sapiens) (UniProt Q13547+O15379+Q9UBN7+Q92769+Q9UQL6+Q8WUI4+Q9BY41+Q96DB2+P56524+Q9UKV0+Q969S8); conditions: HCT-116, 0.1 to 0.8 uM

Histone deacetylase 1, sequence (Q13547 whole entry): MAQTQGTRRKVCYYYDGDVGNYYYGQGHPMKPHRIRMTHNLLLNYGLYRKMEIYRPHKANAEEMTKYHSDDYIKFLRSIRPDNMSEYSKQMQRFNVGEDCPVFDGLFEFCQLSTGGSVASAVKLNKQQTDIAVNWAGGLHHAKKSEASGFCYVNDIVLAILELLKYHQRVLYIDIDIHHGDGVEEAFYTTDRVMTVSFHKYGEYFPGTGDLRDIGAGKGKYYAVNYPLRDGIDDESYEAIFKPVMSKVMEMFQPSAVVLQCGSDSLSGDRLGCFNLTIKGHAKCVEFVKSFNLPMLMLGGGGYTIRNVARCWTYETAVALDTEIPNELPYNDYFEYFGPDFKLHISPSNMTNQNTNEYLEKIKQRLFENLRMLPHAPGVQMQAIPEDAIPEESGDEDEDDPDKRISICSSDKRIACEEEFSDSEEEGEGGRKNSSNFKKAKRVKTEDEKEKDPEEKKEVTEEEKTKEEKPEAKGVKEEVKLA
Histone deacetylase 2, sequence (Q92769 whole entry): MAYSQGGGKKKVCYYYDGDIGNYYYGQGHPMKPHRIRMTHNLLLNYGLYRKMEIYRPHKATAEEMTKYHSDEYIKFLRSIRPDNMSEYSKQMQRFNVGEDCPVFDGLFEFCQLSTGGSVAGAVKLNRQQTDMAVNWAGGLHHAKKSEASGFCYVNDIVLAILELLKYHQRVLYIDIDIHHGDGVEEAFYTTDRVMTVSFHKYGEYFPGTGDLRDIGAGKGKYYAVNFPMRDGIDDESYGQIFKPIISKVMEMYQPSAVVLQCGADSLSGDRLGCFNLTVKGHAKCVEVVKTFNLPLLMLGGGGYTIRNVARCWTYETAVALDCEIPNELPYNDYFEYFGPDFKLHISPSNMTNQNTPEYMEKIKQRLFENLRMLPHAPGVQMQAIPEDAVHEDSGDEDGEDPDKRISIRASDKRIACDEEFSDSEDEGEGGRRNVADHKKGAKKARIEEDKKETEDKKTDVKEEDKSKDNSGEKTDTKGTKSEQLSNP

Q: With `COc1ccc(-c2nn(-c3ccccc3)cc2/C=C\C(=O)Nc2ccc(Cl)cc2)cc1` as the molecule, how does the IC50 (Histone deacetylase 1) read?
A: 1.09 µM

Q: What about the IC50 (A549) of the same molecule?
A: 8.04 µM

Q: What about the IC50 (HCT-116) of the same molecule?
A: 1.56 µM

Q: And the IC50 (Histone deacetylase 2)?
A: 2.36 µM

Q: How did the IC50 (Histone deacetylase 1) turn out when `Cc1ccc(-c2nn(-c3ccccc3)cc2/C=C\C(=O)Nc2ccc(Cl)cc2)cc1` was run?
A: 3.65 µM

Q: And the IC50 (A549)?
A: 15.4 µM

Q: What about the IC50 (HCT-116) of the same molecule?
A: 7.65 µM

Q: And the IC50 (Histone deacetylase 2)?
A: 5.86 µM

Q: What does the source list for `O=C(/C=C\c1cn(-c2ccccc2)nc1-c1ccc(Br)cc1)Nc1ccc(Cl)cc1`?
A: IC50 (Histone deacetylase 1): 2.98 µM; IC50 (A549): 15.8 µM; IC50 (HCT-116): 8.37 µM; IC50 (Histone deacetylase 2): 4.99 µM

Q: `O=C(/C=C\c1cn(-c2ccccc2)nc1-c1ccc([N+](=O)[O-])cc1)Nc1ccc(Cl)cc1` was tested. Which IC50 (Histone deacetylase 1) did it give?
A: 0.46 µM

Q: And the IC50 (A549)?
A: 3.72 µM

Q: What about the IC50 (HCT-116) of the same molecule?
A: 0.64 µM

Q: What about the IC50 (Histone deacetylase 2) of the same molecule?
A: 0.57 µM

Q: Which inhibition [1] does the source give for `O=C(/C=C\c1cn(-c2ccccc2)nc1-c1ccc([N+](=O)[O-])cc1)Nc1ccc(Br)cc1` here?
A: inactive

Q: What about the IC50 (Histone deacetylase 1) of the same molecule?
A: 0.42 µM

Q: What about the IC50 (A549) of the same molecule?
A: 3.71 µM

Q: And the IC50 (HCT-116)?
A: 0.62 µM

Q: And the IC50 (Histone deacetylase 2)?
A: 0.55 µM

Q: `Cc1ccc(-c2nn(-c3ccccc3)cc2/C=C\C(=O)Nc2ccc(Br)cc2)cc1` was tested. Which IC50 (Histone deacetylase 1) did it give?
A: 3.33 µM

Q: And the IC50 (A549)?
A: 11.8 µM

Q: And the IC50 (HCT-116)?
A: 7.16 µM

Q: And the IC50 (Histone deacetylase 2)?
A: 5.02 µM

Q: `COc1ccc(NC(=O)/C=C\c2cn(-c3ccccc3)nc2-c2ccc(OC)cc2)cc1` was tested. Which IC50 (Histone deacetylase 1) did it give?
A: 1.73 µM

Q: What about the IC50 (A549) of the same molecule?
A: 8.59 µM

Q: What about the IC50 (HCT-116) of the same molecule?
A: 2.12 µM

Q: And the IC50 (Histone deacetylase 2)?
A: 3.02 µM

Q: How did the IC50 (Histone deacetylase 1) turn out when `COc1ccc(NC(=O)/C=C\c2cn(-c3ccccc3)nc2-c2ccc(C)cc2)cc1` was run?
A: 4.05 µM

Q: And the IC50 (A549)?
A: > 20 µM

Q: What about the IC50 (HCT-116) of the same molecule?
A: 9.81 µM

Q: What about the IC50 (Histone deacetylase 2) of the same molecule?
A: 6.45 µM

Q: Which results are given for `COc1ccc(-c2nn(-c3ccccc3)cc2/C=C\C(=O)Nc2ccc(Br)cc2)cc1`?
A: IC50 (Histone deacetylase 1): 1.05 µM; IC50 (A549): 7.47 µM; IC50 (HCT-116): 1.53 µM; IC50 (Histone deacetylase 2): 2.17 µM

Q: How did the IC50 (Histone deacetylase 1) turn out when `COc1ccc(-c2nn(-c3ccccc3)cc2/C=C\C(=O)Nc2ccccc2)cc1` was run?
A: 1.76 µM

Q: And the IC50 (A549)?
A: 9.85 µM

Q: What about the IC50 (HCT-116) of the same molecule?
A: 2.09 µM

Q: What about the IC50 (Histone deacetylase 2) of the same molecule?
A: 2.67 µM

Q: For `COc1ccc(NC(=O)/C=C\c2cn(-c3ccccc3)nc2-c2ccc([N+](=O)[O-])cc2)cc1`, which IC50 (Histone deacetylase 1) is on record?
A: 1.02 µM

Q: What about the IC50 (A549) of the same molecule?
A: 5.17 µM

Q: What about the IC50 (HCT-116) of the same molecule?
A: 1.08 µM

Q: And the IC50 (Histone deacetylase 2)?
A: 1.15 µM

Q: Which results are given for `O=C(/C=C\c1cn(-c2ccccc2)nc1-c1ccc(Br)cc1)Nc1ccc(Br)cc1`?
A: IC50 (Histone deacetylase 1): 2.83 µM; IC50 (A549): 12.2 µM; IC50 (HCT-116): 8.16 µM; IC50 (Histone deacetylase 2): 4.87 µM

Q: How did the IC50 (Histone deacetylase 1) turn out when `COc1ccc(NC(=O)/C=C\c2cn(-c3ccccc3)nc2-c2ccc(Br)cc2)cc1` was run?
A: 3.31 µM

Q: And the IC50 (A549)?
A: > 20 µM

Q: And the IC50 (HCT-116)?
A: 9.69 µM

Q: What about the IC50 (Histone deacetylase 2) of the same molecule?
A: 5.35 µM

Q: With `Cc1ccc(-c2nn(-c3ccccc3)cc2/C=C\C(=O)Nc2ccccc2)cc1` as the molecule, how does the IC50 (Histone deacetylase 1) read?
A: 4.06 µM

Q: What about the IC50 (A549) of the same molecule?
A: 16.1 µM

Q: And the IC50 (HCT-116)?
A: 10.4 µM

Q: What about the IC50 (Histone deacetylase 2) of the same molecule?
A: 8.75 µM

Q: With `Nc1ccccc1NC(=O)c1ccc(CNC(=O)OCc2cccnc2)cc1` [ENTINOSTAT] as the molecule, how does the IC50 (A549) read?
A: < 0.1 µM

Q: What about the IC50 (HCT-116) of the same molecule?
A: < 0.1 µM

Q: What does the source list for `O=C(/C=C\c1cn(-c2ccccc2)nc1-c1ccc([N+](=O)[O-])cc1)Nc1ccccc1`?
A: IC50 (Histone deacetylase 1): 0.92 µM; IC50 (A549): 5.18 µM; IC50 (HCT-116): 0.85 µM; IC50 (Histone deacetylase 2): 1.15 µM

Q: Which results are given for `O=C(/C=C\c1cn(-c2ccccc2)nc1-c1ccc(Br)cc1)Nc1ccccc1`?
A: IC50 (Histone deacetylase 1): 3.43 µM; IC50 (A549): > 20 µM; IC50 (HCT-116): 10.7 µM; IC50 (Histone deacetylase 2): 6.52 µM
